Converted amounts (≈) assume the structure as drawn. The source made the active and inactive calls. The calls are words filed in the database; no cut-off is given here.
Columns and labels:
[1] = tested on: Candida albicans; test: Antifungal activity against Candida albicans SN152 assessed as zone inhibition at 25 ug incubated for 24 hrs by disk diffusion method; type: functional, organism-based
Method in brief: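 Strains were streaked on YPD agar and grown at 30 °C: 24 h for parental SN152, 48 h for the erg11ΔΔ erg3ΔΔ mutant. Colonies were suspended in PBS and adjusted to OD 0.02 (SN152) or 0.03 (mutant), then spread on Casitone plates. A 6-mm disk loaded with 25 µg compound was placed centrally. Plates were incubated at 30 °C and photographed after 24 h.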

[2] = tested on: Candida albicans; test: Antifungal activity against ERG11/ERG3 knocked out Candida albicans SN152 assessed as zone of inhibition at 25 ug […] by disk diffusion method; type: functional, organism-based
[3] = tested on: Candida albicans; test: Antifungal activity against Candida albicans ATCC 90028 assessed as reduction in fungal cell growth incubated for 24 hrs by MTT based broth double dilution method; type: functional; settings: ATCC 90028, 24 h
Method in brief: (§1)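 Broth double-dilution in Casitone broth. Starter cultures were grown 24 or 48 h at 37 °C, 5% CO₂, diluted 1:100, and added to serial two-fold dilutions at 64 to 0.007 µg/mL. Final inoculum was 5 x 10^4 to 5 x 10^5 CFU/mL; DMSO was 0.0012–1.3%. Plates were incubated at 37 °C, 5% CO₂, then MTT was added for 2 h. MIC followed CLSI M27-A3. Triplicates, two independent experiments.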

[4] = tested on: Candida albicans; test: Antifungal activity against Candida albicans P-87 assessed as reduction in fungal cell growth incubated for 24 hrs by MTT based broth double dilution method; type: functional; settings: P-87, 24 h; method in brief: as §1
[5] = tested on: Candida albicans; test: Antifungal activity against Candida albicans SN152 assessed as reduction in fungal cell growth incubated for 24 hrs by MTT based broth double dilution method; type: functional; settings: SN152, 24 h; method in brief: as §1
[6] = tested on: Nakaseomyces glabratus; test: Antifungal activity against Candida glabrata ATCC 66032 assessed as reduction in fungal cell growth incubated for 24 hrs by MTT based broth double dilution method; type: functional; settings: ATCC 66032, 24 h; method in brief: as §1
[7] = tested on: Nakaseomyces glabratus; test: Antifungal activity against Candida glabrata ATCC 2001 assessed as reduction in fungal cell growth incubated for 24 hrs by MTT based broth double dilution method; type: functional; settings: ATCC 2001, 24 h; method in brief: as §1
[8] = tested on: Nakaseomyces glabratus; test: Antifungal activity against Candida glabrata 192 assessed as reduction in fungal cell growth incubated for 24 hrs by MTT based broth double dilution method; type: functional; settings: Nakaseomyces glabratus, 192, 24 h; method in brief: as §1
[9] = tested on: Candida parapsilosis; test: Antifungal activity against Candida parapsilosis ATCC 90018 assessed as reduction in fungal cell growth incubated for 24 hrs by MTT based broth double dilution method; type: functional; settings: Lodderomyces parapsilosis, ATCC 90018, 24 h; method in brief: as §1
[10] = tested on: Candida parapsilosis; test: Antifungal activity against Candida parapsilosis ATCC 22019 assessed as reduction in fungal cell growth incubated for 24 hrs by MTT based broth double dilution method; type: functional; settings: Lodderomyces parapsilosis, ATCC 22019, 24 h; method in brief: as §1
[11] = tested on: Meyerozyma guilliermondii; test: Antifungal activity against Candida guilliermondii T-47 assessed as reduction in fungal cell growth incubated for 24 hrs by MTT based broth double dilution method; type: functional; settings: T-47, 24 h; method in brief: as §1
[12] = tested on: Candida dubliniensis; test: Antifungal activity against Candida dubliniensis T-99 assessed as reduction in fungal cell growth incubated for 24 hrs by MTT based broth double dilution method; type: functional; settings: T-99, 24 h; method in brief: as §1
[13] = tested on: Candida albicans; test: Antifungal activity against Candida albicans ATCC 90028 assessed as reduction in fungal cell growth incubated for 48 hrs by MTT based broth double dilution method; type: functional; settings: ATCC 90028, 48 h; method in brief: as §1
[14] = tested on: Candida albicans; test: Antifungal activity against Candida albicans SN152 assessed as reduction in fungal cell growth incubated for 48 hrs by MTT based broth double dilution method; type: functional; settings: SN152, 48 h; method in brief: as §1
[15] = tested on: Nakaseomyces glabratus; test: Antifungal activity against Candida glabrata ATCC 66032 assessed as reduction in fungal cell growth incubated for 48 hrs by MTT based broth double dilution method; type: functional; settings: ATCC 66032, 48 h; method in brief: as §1
[16] = tested on: Nakaseomyces glabratus; test: Antifungal activity against Candida glabrata 192 assessed as reduction in fungal cell growth incubated for 48 hrs by MTT based broth double dilution method; type: functional; settings: Nakaseomyces glabratus, 192, 48 h; method in brief: as §1
[17] = biological target: Cytochrome P450 3A4 (Homo sapiens, UniProt P08684); test: Inhibition of recombinant human CYP3A4 using Luciferin-PPXE as substrate preincubated for 10 mins followed by NADPH addition measured after 15 mins by luminometric method; type: ADME
Method in brief: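 P450-Glo luminescent assay, Luciferin-PPXE substrate. Compound was mixed with membranes containing recombinant human CYP3A4; controls were vehicle with membranes lacking CYP3A4. After 10 min preincubation at 37 °C, NADPH regeneration reagent was added and the mixture kept 15 min at 37 °C. Luciferin detection reagent stopped the reaction; after 20 min at room temperature, luminescence was read. Duplicates.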

[18] = Drug distribution in Candida albicans SN152 assessed as subcellular compound distribution at 10 uM incubated for 60 mins by fluorescent imaging analysis; type: ADME; settings: 1 h
Method in brief: (§2)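 Yeast were grown overnight at 30 °C in YPD liquid, diluted 1:10, and grown 2 h at 30 °C to log phase. Fluorescent azole was added at 10 µM final and incubated 60 min in the dark. Cells were washed once in PBS and imaged on slides in bright field and fluorescence (ex 427 nm, em 510 nm).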

[19] = Drug distribution in Candida glabrata 2001 assessed as subcellular compound distribution at 10 uM incubated for 60 mins by fluorescent imaging analysis; type: ADME; settings: nakaseomyces glabratus, 1 h; method in brief: as §2
[20] = tested on: HepG2; test: Cytotoxicity against human HepG2 cells assessed as reduction in cell viability at 5 to 50 uM incubated for 24 hrs by XTT assay; type: cell-based; settings: hepg2, 24 h
Method in brief: (§3)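 HEK-293T were grown in DMEM with 10% FBS; HepG2 in RPMI with 15% FBS; both at 37 °C, 5% CO₂. Cells (4000 HepG2 or 7000 HEK-293T per well) were seeded on poly-D-lysine wells. After 24 h the medium was renewed and compounds added at 5–50 µM from 1 mM stocks in 10% DMSO/0.3% Tween/PBS. After 24 h more, XTT was added for 2 h at 37 °C; absorbance was read at 475 nm against 660 nm reference.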

[21] = tested on: HEK-293T; test: Cytotoxicity against human HEK293T cells assessed as reduction in cell viability at 5 to 50 uM incubated for 24 hrs by XTT assay; type: cell-based; method in brief: as §3
[22] = Cytotoxicity against human HepG2 cells assessed as reduction in cell viability at 5 to 50 uM incubated for 24 hrs by XTT assay relative to control; type: cell-based; settings: read-out: INH
Method in brief: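 HepG2 cells were maintained in RPMI with 15% FBS, 1% NEAA, 1% pyruvate and pen-strep-nystatin at 37 °C and 5% CO2. 4000 cells/well were plated on poly-D-lysine coating and given fresh medium after 24 h. Compounds were dosed at 5–50 µM from 1 mM stocks in 10% DMSO/0.3% Tween/PBS and incubated 24 h. Viability was read by XTT (2 h, 37 °C) at 475 nm against 660 nm.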

[23] = Cytotoxicity against human HEK293T cells assessed as reduction in cell viability at 5 to 50 uM incubated for 24 hrs by XTT assay relative to control; type: cell-based, HEK-293T; settings: HEK293T cells, read-out: INH
Method in brief: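 HEK-293T cells were grown in DMEM with 10% FBS, 1% NEAA, 1% pyruvate and pen-strep-nystatin at 37 °C and 5% CO2. 7000 cells/well were seeded on poly-D-lysine-coated wells. After 24 h the medium was renewed and compounds were added at 5–50 µM from 1 mM stocks in 10% DMSO/0.3% Tween/PBS. After 24 h, XTT was added for 2 h at 37 °C, with absorbance read at 475 nm (reference 660 nm).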

Cytochrome P450 3A4, sequence (P08684 whole entry): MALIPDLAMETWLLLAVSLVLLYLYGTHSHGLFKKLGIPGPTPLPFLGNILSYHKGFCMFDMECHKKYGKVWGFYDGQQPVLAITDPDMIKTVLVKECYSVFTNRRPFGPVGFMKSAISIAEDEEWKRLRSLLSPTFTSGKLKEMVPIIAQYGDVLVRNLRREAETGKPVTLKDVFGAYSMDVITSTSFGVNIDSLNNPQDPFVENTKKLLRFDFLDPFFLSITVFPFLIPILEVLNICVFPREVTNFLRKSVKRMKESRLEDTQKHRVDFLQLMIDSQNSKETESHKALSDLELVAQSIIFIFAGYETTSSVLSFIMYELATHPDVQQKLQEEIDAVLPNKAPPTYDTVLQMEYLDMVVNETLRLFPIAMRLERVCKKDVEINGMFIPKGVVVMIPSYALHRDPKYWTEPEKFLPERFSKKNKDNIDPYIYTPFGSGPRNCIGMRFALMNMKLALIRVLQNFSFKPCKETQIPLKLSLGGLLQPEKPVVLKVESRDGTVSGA

Structure (SMILES): CCN(CC)c1ccc2cc(C(=O)NCC(O)(Cn3cncn3)c3ccc(F)cc3F)c(=O)oc2c1 (racemic)
- inhibition zone (IZ) [1]: Active
- inhibition zone (IZ) [2]: inactive
- MIC [3]: 0.06 mg/L (≈ 0.121 µM)
- MIC [4]: 0.06 mg/L (≈ 0.121 µM)
- MIC [5]: 0.03 mg/L (≈ 0.0603 µM)
- MIC [6]: 4 mg/L (≈ 8.04 µM)
- MIC [7]: 16 mg/L (≈ 32.2 µM)
- MIC [8]: 8 mg/L (≈ 16.1 µM)
- MIC [9]: 0.125 mg/L (≈ 0.251 µM)
- MIC [10]: 1 mg/L (≈ 2.01 µM)
- MIC [11]: 1 mg/L (≈ 2.01 µM)
- MIC [12]: 1 mg/L (≈ 2.01 µM)
- MIC [13]: 0.125 mg/L (≈ 0.251 µM)
- MIC [14]: 0.125 mg/L (≈ 0.251 µM)
- MIC [15]: > 64 mg/L
- MIC [16]: > 64 mg/L
- IC50 [17]: 1.02 µM
- Drug uptake [18]: Active
- Drug uptake [19]: Active

Structure (SMILES): CCN(CC)c1ccc2cc(C(=O)NCC(O)(Cn3cncn3)c3ccc(Cl)cc3Cl)c(=O)oc2c1 (racemic)
- inhibition zone (IZ) [1]: Active
- inhibition zone (IZ) [2]: inactive
- MIC [3]: 0.03 mg/L (≈ 0.0566 µM)
- MIC [4]: 0.03 mg/L (≈ 0.0566 µM)
- MIC [5]: 0.03 mg/L (≈ 0.0566 µM)
- MIC [6]: 4 mg/L (≈ 7.54 µM)
- MIC [7]: 16 mg/L (≈ 30.2 µM)
- MIC [8]: 4 mg/L (≈ 7.54 µM)
- MIC [9]: 0.06 mg/L (≈ 0.113 µM)
- MIC [10]: 0.5 mg/L (≈ 0.943 µM)
- MIC [11]: 0.25 mg/L (≈ 0.471 µM)
- MIC [12]: 0.5 mg/L (≈ 0.943 µM)
- MIC [13]: 0.06 mg/L (≈ 0.113 µM)
- MIC [14]: 0.06 mg/L (≈ 0.113 µM)
- MIC [15]: > 64 mg/L
- MIC [16]: > 64 mg/L
- IC50 [17]: 0.351 µM
- Activity [20]: Non-Toxic
- Activity [21]: Non-Toxic
- cytotoxicity at 24 h, up to 50 µM [22]: < 40%
- cytotoxicity at 24 h, up to 50 µM [23]: < 40%

Structure (SMILES): CCC(CC)Oc1ccc2cc(C(=O)NCC(O)(Cn3cncn3)c3ccc(Cl)cc3Cl)c(=O)oc2c1 (racemic)
- MIC [3]: 0.06 mg/L (≈ 0.11 µM)
- MIC [4]: 0.03 mg/L (≈ 0.055 µM)
- MIC [5]: 0.06 mg/L (≈ 0.11 µM)
- MIC [6]: > 64 mg/L
- MIC [7]: > 64 mg/L
- MIC [8]: 2 mg/L (≈ 3.67 µM)
- MIC [9]: 0.25 mg/L (≈ 0.458 µM)
- MIC [10]: 0.5 mg/L (≈ 0.917 µM)
- MIC [11]: 0.5 mg/L (≈ 0.917 µM)
- MIC [12]: 0.5 mg/L (≈ 0.917 µM)
- MIC [13]: 0.06 mg/L (≈ 0.11 µM)
- MIC [14]: 0.06 mg/L (≈ 0.11 µM)
- MIC [15]: > 64 mg/L
- MIC [16]: > 64 mg/L
- IC50 [17]: ≥ 2.5 µM
- Activity [20]: Non-Toxic
- Activity [21]: Non-Toxic
- cytotoxicity at 24 h, up to 50 µM [22]: < 40%
- cytotoxicity at 24 h, up to 50 µM [23]: < 40%

Structure (SMILES): CCN(CC)c1ccc2cc(C(=O)NCC(O)(Cn3ccnc3)c3ccc(Cl)cc3Cl)c(=O)oc2c1 (racemic)
- MIC [3]: 0.015 mg/L (≈ 0.0283 µM)
- MIC [4]: 0.03 mg/L (≈ 0.0567 µM)
- MIC [5]: 0.03 mg/L (≈ 0.0567 µM)
- MIC [6]: 4 mg/L (≈ 7.56 µM)
- MIC [7]: 2 mg/L (≈ 3.78 µM)
- MIC [8]: 0.25 mg/L (≈ 0.472 µM)
- MIC [9]: 0.015 mg/L (≈ 0.0283 µM)
- MIC [10]: 0.06 mg/L (≈ 0.113 µM)
- MIC [11]: 0.125 mg/L (≈ 0.236 µM)
- MIC [12]: 0.25 mg/L (≈ 0.472 µM)
- MIC [13]: 0.03 mg/L (≈ 0.0567 µM)
- MIC [14]: 0.06 mg/L (≈ 0.113 µM)
- MIC [15]: > 64 mg/L
- MIC [16]: 1 mg/L (≈ 1.89 µM)
- IC50 [17]: 0.127 µM
- Activity [20]: Toxic
- Activity [21]: Toxic
- cytotoxicity at 24 h, up to 50 µM [22]: < 40%
- cytotoxicity at 24 h, up to 50 µM [23]: < 40%

Source: ChEMBL document CHEMBL4351026, “Antifungal activity, mode of action variability, and subcellular distribution of coumarin-based antifungal azoles” (Eur J Med Chem, 2019)
